Results as given in ChEMBL document CHEMBL1154842, “Synthesis, radiolabeling, and biological evaluation of (R)- and (S)-2-amino-3-[(18)F]fluoro-2-methylpropanoic acid (FAMP) and (R)- and (S)-3-[(18)F]fluoro-2-methyl-2-N-(methylamino)propanoic acid (NMeFAMP) as potential PET radioligands for imaging brain tumors” (J Med Chem, 2010).

Assays:
9L [1] = test: Cellular uptake in rat 9L cells at 5 uCi measured […] by gamma counting; type: ADME, cell-based
Summary of the method: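 9L rat gliosarcoma cells, grown in DMEM with 10% FCS, were trypsinised and washed in HBSS. About 5×10^5 cells were exposed to 5 μCi tracer in amino-acid-free HBSS for 30 min at 37 °C, 5% CO2, then centrifuged and rinsed twice with ice-cold HBSS. Cells were gamma-counted and decay-corrected, with uptake reported as % of initial dose per 5×10^5 cells ± SD, n=3.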

9L [2] = test: Cellular uptake in rat 9L cells at 5 uCi measured […] by gamma counting in presence of system L transport inhibitor BCH; type: ADME, cell-based
Summary of the method: (§1)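 9L rat gliosarcoma cells (DMEM, 10% FCS, 37 °C, 5% CO2) were trypsinised and washed in HBSS. About 5×10^5 cells took up 5 μCi tracer for 30 min in 0.1 mL amino acid-free HBSS, with inhibitor at 10 mM final (ACS: 3.3 mM each of alanine, cysteine, serine). Cells were spun and rinsed twice with ice-cold HBSS, then gamma counted with decay correction. Triplicates; uptake is % ID per 5×10^5 cells.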

9L [3] = test: Cellular uptake in rat 9L cells assessed as inhibition of uptake at 5 uCi measured […] by gamma counting in presence of system L transport inhibitor BCH relative to control; type: ADME, cell-based; design: scale not given: the % may be the effect or the level left
Summary of the method: (§2)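 9L rat gliosarcoma cells, grown in DMEM with 10% FCS, were trypsinised and washed in HBSS. About 5×10^5 cells were incubated with 5 μCi tracer in amino-acid-free HBSS for 30 min at 37 °C, with or without 10 mM final BCH, MeAIB or ACS (3.3 mM each Ala/Cys/Ser). Cells were washed cold, gamma-counted and decay-corrected. Inhibition is percent of control; triplicates, one-way ANOVA.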

9L [4] = test: Cellular uptake in rat 9L cells at 5 uCi measured […] by gamma counting in presence of system A transport inhibitor MeAIB; type: ADME, cell-based; summary of the method: as §1
9L [5] = test: Cellular uptake in rat 9L cells assessed as inhibition of uptake at 5 uCi measured […] by gamma counting in presence of system ASC transport inhibitor ACS relative to control; type: ADME, cell-based; design: scale not given: the % may be the effect or the level left; summary of the method: as §2
9L [6] = test: Cellular uptake in rat 9L cells assessed as inhibition of uptake at 5 uCi measured […] by gamma counting in presence of system A transport inhibitor MeAIB relative to control; type: ADME, cell-based; design: scale not given: the % may be the effect or the level left; summary of the method: as §2
9L [7] = test: Cellular uptake in rat 9L cells at 5 uCi measured per 0.5 million cells by gamma counting in presence of system ASC transport inhibitor ACS
[8] = Biodistribution in tumor of Fischer 344 rat bearing rat 9L cells at 20 uCi, iv after 30 mins; type: ADME, organism-based, Neoplasm; settings: in vivo, 0.5 h
Summary of the method: (§3)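 Male Fischer 344 rats (200–250 g) carrying intracranial 9L gliosarcoma (5×10^4 cells implanted stereotactically, 10–12 days growth), under ketamine:xylazine anaesthesia. About 20 μCi tracer in 0.5 mL sterile saline given via tail-vein catheter. Groups of 4–5 were killed by intracardiac KCl at 15 (NMeFAMP only), 30, 60 or 120 min. Tissues were weighed and gamma-counted, decay-corrected, and reported as %ID/g, mean ± SD.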

Heart [9] = test: Biodistribution in heart of Fischer 344 rat bearing rat 9L cells at 20 uCi, iv after 120 mins; type: ADME, organism-based; settings: in vivo, 2 h; summary of the method: as §3
Liver [10] = test: Biodistribution in liver of Fischer 344 rat bearing rat 9L cells at 20 uCi, iv after 120 mins; type: ADME, organism-based; settings: in vivo, 2 h; summary of the method: as §3
Kidney [11] = test: Biodistribution in kidney of Fischer 344 rat bearing rat 9L cells at 20 uCi, iv after 30 mins; type: ADME, organism-based; settings: in vivo, 0.5 h; summary of the method: as §3
Bone [12] = test: Biodistribution in bone of Fischer 344 rat bearing rat 9L cells at 20 uCi, iv after 120 mins; type: ADME, organism-based, Bone element; settings: in vivo, 2 h; summary of the method: as §3
Lung [13] = test: Biodistribution in lung of Fischer 344 rat bearing rat 9L cells at 20 uCi, iv after 30 mins; type: ADME, organism-based; settings: in vivo, 0.5 h; summary of the method: as §3
Blood [14] = test: Biodistribution in blood of Fischer 344 rat bearing rat 9L cells at 20 uCi, iv after 120 mins; type: ADME, organism-based; settings: in vivo, 2 h; summary of the method: as §3
Spleen [15] = test: Biodistribution in spleen of Fischer 344 rat bearing rat 9L cells at 20 uCi, iv after 30 mins; type: ADME, organism-based; settings: in vivo, 0.5 h; summary of the method: as §3
Lung [16] = test: Biodistribution in lung of Fischer 344 rat bearing rat 9L cells at 20 uCi, iv after 60 mins; type: ADME, organism-based; settings: in vivo, 1 h; summary of the method: as §3
Brain = test: Biodistribution in brain of Fischer 344 rat bearing rat 9L cells at 20 uCi, iv after 30 mins; settings: in vivo, 0.5 h
Bone [17] = test: Biodistribution in bone of Fischer 344 rat bearing rat 9L cells at 20 uCi, iv after 30 mins; type: ADME, organism-based, Bone element; settings: in vivo, 0.5 h; summary of the method: as §3
Heart [18] = test: Biodistribution in heart of Fischer 344 rat bearing rat 9L cells at 20 uCi, iv after 30 mins; type: ADME, organism-based; settings: in vivo, 0.5 h; summary of the method: as §3
[19] = Ratio of drug level from tumor to brain of Fischer 344 rat bearing rat 9L cells at 20 uCi, iv after 120 mins; type: ADME, organism-based; settings: in vivo, 2 h
Pancreas [20] = test: Biodistribution in pancreas of Fischer 344 rat bearing rat 9L cells at 20 uCi, iv after 30 mins; type: ADME, organism-based; settings: in vivo, 0.5 h; summary of the method: as §3
Muscle tissue [21] = test: Biodistribution in muscle of Fischer 344 rat bearing rat 9L cells at 20 uCi, iv after 30 mins; type: ADME, organism-based; settings: in vivo, 0.5 h; summary of the method: as §3
[22] = Ratio of drug level from tumor to brain of Fischer 344 rat bearing rat 9L cells at 20 uCi, iv after 60 mins; settings: in vivo, 1 h
[23] = Biodistribution in testis of Fischer 344 rat bearing rat 9L cells at 20 uCi, iv after 30 mins; type: ADME, organism-based; settings: in vivo, 0.5 h; summary of the method: as §3
Blood [24] = test: Biodistribution in blood of Fischer 344 rat bearing rat 9L cells at 20 uCi, iv after 60 mins; type: ADME, organism-based; settings: in vivo, 1 h; summary of the method: as §3
Liver [25] = test: Biodistribution in liver of Fischer 344 rat bearing rat 9L cells at 20 uCi, iv after 60 mins; type: ADME, organism-based; settings: in vivo, 1 h; summary of the method: as §3
Bone [26] = test: Biodistribution in bone of Fischer 344 rat bearing rat 9L cells at 20 uCi, iv after 60 mins; type: ADME, organism-based, Bone element; settings: in vivo, 1 h; summary of the method: as §3
Kidney [27] = test: Biodistribution in kidney of Fischer 344 rat bearing rat 9L cells at 20 uCi, iv after 60 mins; type: ADME, organism-based; settings: in vivo, 1 h; summary of the method: as §3
Pancreas [28] = test: Biodistribution in pancreas of Fischer 344 rat bearing rat 9L cells at 20 uCi, iv after 120 mins; type: ADME, organism-based; settings: in vivo, 2 h; summary of the method: as §3
Blood [29] = test: Biodistribution in blood of Fischer 344 rat bearing rat 9L cells at 20 uCi, iv after 30 mins; type: ADME, organism-based; settings: in vivo, 0.5 h; summary of the method: as §3
[30] = Biodistribution in tumor of Fischer 344 rat bearing rat 9L cells at 20 uCi, iv after 30 mins; settings: in vivo, 0.5 h
Lung [31] = test: Biodistribution in lung of Fischer 344 rat bearing rat 9L cells at 20 uCi, iv after 120 mins; type: ADME, organism-based; settings: in vivo, 2 h; summary of the method: as §3
[32] = Biodistribution in testis of Fischer 344 rat bearing rat 9L cells at 20 uCi, iv after 60 mins; type: ADME, organism-based; settings: in vivo, 1 h; summary of the method: as §3
[33] = Biodistribution in testis of Fischer 344 rat bearing rat 9L cells at 20 uCi, iv after 120 mins; type: ADME, organism-based; settings: in vivo, 2 h; summary of the method: as §3
Liver [34] = test: Biodistribution in liver of Fischer 344 rat bearing rat 9L cells at 20 uCi, iv after 30 mins; type: ADME, organism-based; settings: in vivo, 0.5 h; summary of the method: as §3
Kidney [35] = test: Biodistribution in kidney of Fischer 344 rat bearing rat 9L cells at 20 uCi, iv after 120 mins; type: ADME, organism-based; settings: in vivo, 2 h; summary of the method: as §3
Spleen [36] = test: Biodistribution in spleen of Fischer 344 rat bearing rat 9L cells at 20 uCi, iv after 120 mins; type: ADME, organism-based; settings: in vivo, 2 h; summary of the method: as §3
Pancreas [37] = test: Biodistribution in pancreas of Fischer 344 rat bearing rat 9L cells at 20 uCi, iv after 60 mins; type: ADME, organism-based; settings: in vivo, 1 h; summary of the method: as §3
[38] = rat, in vivo, iv, 1 h
Muscle tissue [39] = test: Biodistribution in muscle of Fischer 344 rat bearing rat 9L cells at 20 uCi, iv after 120 mins; type: ADME, organism-based; settings: in vivo, 2 h; summary of the method: as §3
[40] = rat, in vivo, iv, 1 h; remark: listed apart in the source
Spleen [41] = test: Biodistribution in spleen of Fischer 344 rat bearing rat 9L cells at 20 uCi, iv after 60 mins; type: ADME, organism-based; settings: in vivo, 1 h; summary of the method: as §3
Heart [42] = test: Biodistribution in heart of Fischer 344 rat bearing rat 9L cells at 20 uCi, iv after 60 mins; type: ADME, organism-based; settings: in vivo, 1 h; summary of the method: as §3
Muscle tissue [43] = test: Biodistribution in muscle of Fischer 344 rat bearing rat 9L cells at 20 uCi, iv after 60 mins; type: ADME, organism-based; settings: in vivo, 1 h; summary of the method: as §3

CN[C@](C)(CF)C(=O)O.Cl
Drug uptake (9L [1]): 3.87 %ID
Drug uptake (9L [2]): 2.76 %ID
Activity (9L [3]): 29%
Drug uptake (9L [4]): 0.82 %ID
Activity (9L [5]): 58%
Activity (9L [6]): 79%
Drug uptake (9L [7]): 1.62 %ID

C[C@](N)(C[18F])C(=O)O.Cl
Ratio [8]: 38.2
Drug uptake (Heart [9]): 0.23 % ID/g
Drug uptake (Liver [10]): 0.32 % ID/g
Drug uptake (Kidney [11]): 3.47 % ID/g
Drug uptake (Bone [12]): 0.26 % ID/g
Drug uptake (Lung [13]): 0.37 % ID/g
Drug uptake (Blood [14]): 0.16 % ID/g
Drug uptake (Spleen [15]): 0.72 % ID/g
Drug uptake (Lung [16]): 0.4 % ID/g
Drug uptake (Brain): 0.06 % ID/g
Drug uptake (Bone [17]): 0.23 % ID/g
Drug uptake (Heart [18]): 0.32 % ID/g
Ratio [19]: 27.5
Drug uptake (Pancreas [20]): 2.96 % ID/g
Drug uptake (Muscle tissue [21]): 0.32 % ID/g
Ratio [22]: 28.6
Drug uptake [23]: 0.15 % ID/g
Drug uptake (Blood [24]): 0.25 % ID/g
Drug uptake (Liver [25]): 0.65 % ID/g
Drug uptake (Bone [26]): 0.36 % ID/g
Drug uptake (Kidney [27]): 2.96 % ID/g
Drug uptake (Pancreas [28]): 1.17 % ID/g
Drug uptake (Blood [29]): 0.28 % ID/g
Drug uptake [30]: 2.46 % ID/g
Drug uptake (Lung [31]): 0.23 % ID/g
Drug uptake [32]: 0.17 % ID/g
Drug uptake [33]: 0.16 % ID/g
Drug uptake (Liver [34]): 0.6 % ID/g
Drug uptake (Kidney [35]): 2.09 % ID/g
Drug uptake (Spleen [36]): 0.39 % ID/g
Drug uptake (Pancreas [37]): 2.05 % ID/g
Drug uptake [38]: 2.82 % ID/g
Drug uptake (Muscle tissue [39]): 0.36 % ID/g
Drug uptake [40]: 0.1 % ID/g
Drug uptake (Spleen [41]): 0.71 % ID/g
Drug uptake (Heart [42]): 0.34 % ID/g
Drug uptake (Muscle tissue [43]): 0.52 % ID/g

N[C@]1(C(=O)O)C[C@@H]([18F])C1 [FLUCICLOVINE F18]
Drug uptake [40]: 0.26 % ID/g

OC[C@H]1O[C@@H](O)[C@H]([18F])[C@@H](O)[C@@H]1O [FLUDEOXYGLUCOSE-F18]
Ratio [22]: 0.8
Drug uptake [38]: 1.05 % ID/g
Drug uptake [40]: 1.3 % ID/g
